Bioassay records: PubChem BioAssay, The Scripps Research Institute Molecular Screening Center
M5 ag: CHRM5 agonism in calcium assay | CHO-K1 hM5 cells, Fluo-8 calcium fluorescence; 0% DMSO wells, 100% maximal acetylcholine response | activation, % at 3 µM | hit rate 0.19% among 360,000;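 active = activation above the run's mean over test compounds plus 3 SD, cut at about 23% in these data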;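 note: signal is peak over basal fluorescence ratio across the kinetic read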
M5 PAM: potentiates acetylcholine response at human M5 receptor | hit rate 0.3% among 360,000 | AID 624038 | CHO-K1 hM5, Fluo-8 calcium, ACh EC20 PAM; 0% = ACh EC20, 100% = ACh EC100 | activation, % at 3 µM | P08912;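 active = activation above the run cutoff, the mean activation of all test compounds plus 3 SD, cut at about 18% in these data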
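Assay system: CHO-K1 hM5 cells. Also added: acetylcholine at EC20 concentration, added after compound. Dosing: 3 µM, single dose. Times: compound preincubation 140 s before EC20 acetylcholine addition. Signal: Fluo-8 calcium fluorescence. Measure: % activation relative to EC20 and EC100 ACh responses. Repeats: singlicate, one well per test compound.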
M5 antag: blocks acetylcholine activation of human M5 receptor; P08912; CHO-hM5 cells, Fluo-8 calcium fluorescence, ACh EC80; inhibition, % at 3 µM; hit rate 0.59% among 360,000;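 active = inhibition above a per-plate cutoff, the mean of that plate's test compounds plus 3 SD, cut at about 27% in these data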;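 note: 0% = acetylcholine EC80 with DMSO and 100% = DMSO without agonist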
M4 PAM: potentiates acetylcholine response at human M4 receptor. P08173. CHO-K1 hM4/Gqi5, Fluo-8 calcium fluorescence, ACh EC20; 0% = ACh EC20, 100% = maximal ACh. activation, % at 3 µM. hit rate 0.4% among 360,000. AID 624126;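 active = activation above its plate's cutoff, the mean activation of sample wells plus 3 SD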
Target sequence (P08173 whole entry, looked up): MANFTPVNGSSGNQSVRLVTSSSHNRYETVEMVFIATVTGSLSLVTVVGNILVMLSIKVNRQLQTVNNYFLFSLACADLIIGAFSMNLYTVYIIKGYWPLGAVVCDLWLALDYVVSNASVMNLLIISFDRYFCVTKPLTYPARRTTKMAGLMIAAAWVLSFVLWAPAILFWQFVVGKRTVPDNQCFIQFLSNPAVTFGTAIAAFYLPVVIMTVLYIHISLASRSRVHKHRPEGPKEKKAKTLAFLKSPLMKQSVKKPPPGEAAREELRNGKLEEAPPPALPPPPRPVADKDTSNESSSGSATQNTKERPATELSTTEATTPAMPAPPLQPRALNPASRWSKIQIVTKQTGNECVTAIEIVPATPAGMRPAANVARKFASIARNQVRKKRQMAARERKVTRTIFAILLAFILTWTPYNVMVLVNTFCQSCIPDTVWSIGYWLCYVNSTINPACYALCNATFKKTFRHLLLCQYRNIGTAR
CHRM4 antagonist: blocks acetylcholine activation of human M4 receptor; P08173; inhibition, % at 3 µM; CHO-hM4 cells, ACh EC80, Fluo-8 calcium fluorescence; hit rate 0.73% among 360,000;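 active = inhibition above its plate's cutoff, the mean inhibition of sample wells plus 3 SD, cut at about 27% in these data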;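 note: 0% = acetylcholine EC80 with DMSO and 100% = DMSO without agonist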
M4 ag: agonists of human muscarinic M4 receptor (CHRM4); P08173; activation, % at 3 µM; hit rate 0.14% among 360,000; CHO-K1 hM4/Gqi5, Fluo-8 calcium fluorescence; vehicle 0%, full acetylcholine response 100%;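 active = activation above the run mean over all test wells plus 3 SD, cut at about 32% in these data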;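 note: peak over basal fluorescence ratio per well then scaled between controls; 0% = DMSO wells and 100% = acetylcholine at EC100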
Active calls of the source: *; ! = repeats disagree. An excerpt weighted towards active compounds, which were near 1.8% of everything screened.

SMILES | M5 ag | M5 PAM | M5 antag | M4 PAM | CHRM4 antagonist | M4 ag
O=C(Cc1cccs1)Nc1cccc(-c2nc3cc4ccccc4cc3[nH]2)c1 | -2 | -18 | 27* | -13 | 16 | 9
Cn1nc(C(=O)OCC(=O)c2ccc(Cl)cc2)c2ccccc2c1=O | 0 | 5 | 4 | 16* | -6 | 3
CSc1ccc(/C=N/NC(=O)CN2CCN(Cc3ccccc3Cl)CC2)cc1 | 0 | 1 | -4 | -9 | -7 | 2
Cc1ccc(NC(=O)c2cccnc2)c([N+](=O)[O-])c1 | -1 | -3 | 6 | 0 | -4 | 0
O=C(OCc1ccccc1)N(CCCCN(CCCNCc1ccccc1)C(=O)OCc1ccccc1)CCCNCc1ccccc1 | -10 | -14 | 21 | -11 | 65* | 26
O=c1nc(SCc2c(F)cccc2Cl)nc(-c2ccc(Cl)cc2)[nH]1 | -4 | 3 | 5 | 39* | -20 | 1
CCOC(=O)c1c(-c2ccccc2)csc1NC(=O)/C(C#N)=C\c1ccc(O)c(OC)c1 | 31* | 12 | 17 | 1 | 1 | 3
COc1ccc(CCNC(=O)CS(=O)(=O)c2cn(CC(=O)N3CCCC3)c3ccccc23)cc1OC | 1 | -6 | -8 | -2 | 27* | 1
CCCCn1c(-c2ccc([N+](=O)[O-])cc2)n[nH]c1=S | -7 | -21 | 46* | -24 | 95* | 1
Cc1noc(C(=O)Nc2cccc(O)c2)c1Cl | 1 | 10 | -10 | 12 | 22 | 1
O=C(O)c1cnn(-c2nc(-c3ccc(F)cc3)cs2)c1C(F)(F)F | -3 | 4 | -6 | 23* | -6 | 0
COc1ccc(CCN2CCCn3c2nc2c3c(=O)n(CC(N)=O)c(=O)n2C)cc1OC | -3 | -5 | 13 | -1 | -4 | 0
Cc1ccc(SCCNS(C)(=O)=O)cc1 | -3 | 22* | -6 | 14 | -3 | 1
CCCCCCCc1nc2sc3c(c2c(=O)n1N)CC(C)(C)OC3 | -2 | -1 | 15 | 7 | 7 | 0
CC(C)(CO)C(O)C(=O)NCCCO (stereo unspecified) | 1 | -2 | -5 | -6 | 8 | 1
CCN(CC)CCC/C(=N\O)C(O)(c1ccccc1)c1ccccc1 | -10 | -14 | 45* | -25 | 79* | 0
CCOC(=O)/C(=C\c1cccnc1)C(=O)c1cc(C(C)=O)c(Nc2ccccc2)s1 | -5 | 1 | 10 | -3 | 46* | 5
Cn1c2ccccc2c(=O)c2ccc(C#CC3(O)CCCCC3)cc21 | -1 | -41 | 17 | -16 | 10 | 37*
CCOC(=O)N1CCC(NC(=O)c2cc3c(-c4cccc(OC)c4)nn(C)c3s2)CC1 | -6 | 10 | -8 | 19* | -5 | 0
COC(=O)c1ccc(CN2CCC(CO)(CCOc3ccccc3)CC2)cc1 | -16 | -29 | 27* | -16 | 48* | 4
COc1cc(NC(=O)CSc2nc3ccccc3n2-c2ccccc2)c(C)cc1[N+](=O)[O-] | -3 | -1 | -2 | 8 | -13 | 0
Nc1c(O)cccc1C(=O)O | 1 | 4 | -10 | 4 | -3 | 1
CCc1ccc(-c2cc(C)no2)cc1S(=O)(=O)NCCCN1CCN(c2ccccc2)CC1 | 1 | -15 | 29* | -13 | 31* | 25
CCC(C)c1ccccc1NC(=O)C(C)OC(=O)CN1C(=O)NC(C)(C)C1=O (stereo unspecified) | 3 | 1 | 6 | 26* | -14 | 1
CC(=O)NCCNC(=O)c1ccc(CSc2nc3ccccc3s2)cc1 | -1 | 1 | -4 | -13 | 39* | 1
SMILES | M5 ag | M5 PAM | M5 antag | M4 PAM | CHRM4 antagonist | M4 ag
CC(=O)Nc1ccc(CN2CCN(C3CCCC3)C(CCO)C2)cc1 (stereo unspecified) | -15 | 5 | 4 | -24 | 35* | 0
CN(C(=O)COC(=O)c1cc(S(=O)(=O)N2CCCCC2)ccc1Cl)c1ccccc1 | -4 | -16 | 1 | -8 | -3 | 15
CCc1ccc(CNc2ccc3c(c2)ncn3C(C)(C)C)cc1 | -5 | -11 | 9 | -2 | -18 | 4
COc1ccc(C(C[N+](=O)[O-])c2c(C)[nH]c3ccccc23)cc1OC (stereo unspecified) | -2 | 19* | 0 | 5 | 0 | 4
COc1ccc(NS(=O)(=O)c2cccc(NC(=O)c3ccc(Cl)nc3)c2)cc1 | 5 | -18 | 35* | -12 | 24 | 15
CCN(CC)CCn1c2c(c(SCC(=O)Nc3ccc(C(C)C)cc3)nc1=O)CCCC2 | -8 | -2 | 2 | 14 | -24 | 0
O=CN(Cc1nc2ccccc2[nH]1)c1ccc(C(=O)O)cc1 | 3 | 1 | 19 | 2 | -1 | 0
CCOc1cc(/C=N/NC(=O)C(O)(c2ccccc2)c2ccccc2)ccc1OC(=O)c1ccco1 | 4 | -13 | 4 | -23 | 21 | 15
CCC1(CC)NC(=O)N(CC(=O)Nc2ccc(C)cc2C)C1=O | -1 | 1 | -6 | 6 | -2 | 1
Cc1cccc(N2C(=O)c3cccc4cccc(c34)C2=O)c1 | 1 | 1 | 5 | 2 | -3 | 1
CC(C)c1onc(C(=O)NC2CCCC2)c1[N+](=O)[O-] | -2 | 1 | 3 | 7 | 4 | 1
COc1ccc(NS(=O)(=O)c2c(C)cc(C)cc2C)cc1 | -11 | 26* | 5 | -5 | 1 | -1
Oc1ccc(Nc2nc(-c3ccccc3)nc3ccccc23)cc1 | -3 | -10 | 7 | -2 | 5 | 7
COc1ccc(C(c2nnnn2-c2ccc3c(c2)OCCO3)N2CCN(C/C=C/c3ccccc3)CC2)cc1 (stereo unspecified) | -6 | -22 | 67* | -16 | 35* | 3
Cc1cc(S(=O)(=O)NCc2ccccc2)ccc1OCC(=O)NCc1ccccn1 | -3 | -9 | 30* | 0 | -9 | 4
CCOCCCNC(=O)C(NC(=O)CNC(C)=O)c1ccc(C)cc1 (stereo unspecified) | 2 | 5 | -3 | 3 | 7 | 0
CC1CCN(CCCCOc2ccc(Cl)cc2)CC1 | -6 | -9 | 8 | -16 | 24 | 2
O=C1CSC(c2ccccn2)N1c1ccc(Br)cc1 (stereo unspecified) | -13 | 3 | 7 | -22 | 61* | 0
C[C@@]12C(=O)Nc3cc(Cl)ccc3C(=O)N1[C@H]1c3ccccc3OC[C@@H]1[C@@H]2c1ccccc1 | -2 | -15 | 9 | -17 | 33* | 3
